ChEMBL document CHEMBL4219079, “Design, synthesis, and evaluation of the antiproliferative activity of hydantoin-derived antiandrogen-genistein conjugates” (Bioorg Med Chem, 2018)
Calls of active or inactive are those of the source. No cut-off for these calls is given here.

Columns and labels:
LNCaP [1] = assay: Cell cycle arrest in human LNCAP cells assessed as accumulation at G1 phase at 40 uM after 24 hrs by propidium iodide staining based flow cytometry (reference value: 52.4%); format: functional
LNCaP [2] = assay: Cell cycle arrest in human LNCAP cells assessed as accumulation at S phase at 40 uM after 24 hrs by propidium iodide staining based flow cytometry (reference value: 37.5%); format: functional
LNCaP [3] = assay: Cell cycle arrest in human LNCAP cells assessed as accumulation at G2 phase at 40 uM after 24 hrs by propidium iodide staining based flow cytometry (reference value: 9.83%); format: functional
LNCaP [4] = assay: Cell cycle arrest in human LNCAP cells assessed as accumulation at less G1 phase at 40 uM after 24 hrs by propidium iodide staining based flow cytometry (reference value: 1.5%); format: functional
LNCaP [5] = assay: Cell cycle arrest in human LNCAP cells assessed as accumulation at greater G2 phase at 40 uM after 24 hrs by propidium iodide staining based flow cytometry (reference value: -0.37%); format: functional
LNCaP [6] = assay: Antiproliferative activity against human LNCAP cells after 72 hrs by MTS assay; format: functional, cell-based
In short: (§1)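 Seeded at 4,500 cells per well and exposed to compound in triplicate for 72 h. LNCaP were cultured in phenol-red-free RPMI-1640 and DU145 in EMEM, each with 10% FBS and penicillin/streptomycin, at 37 °C under 5% CO2. Viability was read by MTS. IC50 came from dose-response curve fitting. For combination lines, genistein was given together with enzalutamide.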

DU-145 [7] = assay: Antiproliferative activity against human DU145 cells after 72 hrs by MTS assay; format: functional, cell-based; in short: as §1
LNCaP [8] = assay: Antiproliferative activity against human LNCAP cells assessed as cell survival up to 100 uM after 72 hrs by MTS assay relative to control; format: functional
In short: (§2)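 LNCaP (phenol-red free RPMI-1640) or DU145 (EMEM), each with 10% FBS and penicillin/streptomycin, at 37 °C in 5% CO2. Cells seeded at 4,500 per well and exposed to compound in triplicate for 72 h. Viability read by MTS. Curves are the average of triplicate experiments, with IC50 taken from curve fitting.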

DU-145 [9] = assay: Antiproliferative activity against human DU145 cells assessed as cell survival up to 100 uM after 72 hrs by MTS assay relative to control; format: functional; in short: as §2
PC-3 [10] = assay: Antiproliferative activity against human AR negative PC3 cells at 2.5 uM after 72 hrs by MTS assay relative to control; format: functional
In short: (§3)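 PC3, C4-2 and 22Rv1 prostate cancer cells treated in serum-fed medium with a range of doses, up to 50 μM. Growth read at 72 h post-treatment by MTS assay as percent of control. Data are averages of two independent experiments, each done in duplicate.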

LNCaP C4-2 [11] = assay: Antiproliferative activity against human AR positive C4-2 cells at 1.25 uM after 72 hrs by MTS assay relative to control; format: functional; in short: as §3
CWR22R [12] = assay: Antiproliferative activity against human 22Rv1 cells harboring truncated AR at 1.25 uM after 72 hrs by MTS assay relative to control; format: functional; in short: as §3
LNCaP [13] = assay: Downregulation of AR protein level in human LNCAP cells after 24 hrs by Western blot method; format: functional, cell-based
In short: (§4)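 LNCaP seeded at 10^6 cells/dish 24 h before a 24 h compound treatment, with DMSO as control. Lysates were made in CelLyticM with protease inhibitors and quantified by Bradford. Equal protein was run on SDS-PAGE at 100 V for 2 h, transferred to nitrocellulose, and probed for AR, with actin as loading control.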

LNCaP [14] = assay: Downregulation of AR protein level in human LNCAP cells at 1.25 to 2.5 uM after 24 hrs in presence of proteasome inhibitor bortezomib by Western blot method; format: functional, cell-based
In short: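 LNCaP seeded at 10^6 cells/dish and pretreated with bortezomib at 20 nM or 40 nM for 2 h. Cells were then exposed to compound for 24 h. AR protein was assessed by immunoblot after Bradford-normalized SDS-PAGE (100 V, 2 h) and nitrocellulose transfer, with actin as loading control.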

LNCaP [15] = assay: Cell cycle arrest in human LNCAP cells assessed as accumulation at G1 phase at 2.5 uM after 24 hrs by propidium iodide staining based flow cytometry (reference value: 52.4%); format: functional
LNCaP [16] = assay: Cell cycle arrest in human LNCAP cells assessed as accumulation at S phase at 2.5 uM after 24 hrs by propidium iodide staining based flow cytometry (reference value: 37.5%); format: functional
LNCaP [17] = assay: Cell cycle arrest in human LNCAP cells assessed as accumulation at G2 phase at 2.5 uM after 24 hrs by propidium iodide staining based flow cytometry (reference value: 9.83%); format: functional
LNCaP [18] = assay: Cell cycle arrest in human LNCAP cells assessed as accumulation at less G1 phase at 2.5 uM after 24 hrs by propidium iodide staining based flow cytometry (reference value: 1.5%); format: functional
LNCaP [19] = assay: Cell cycle arrest in human LNCAP cells assessed as accumulation at greater G2 phase at 2.5 uM after 24 hrs by propidium iodide staining based flow cytometry (reference value: -0.37%); format: functional
LNCaP [20] = assay: Cell cycle arrest in human LNCAP cells assessed as accumulation at G1 phase at 5 uM after 24 hrs by propidium iodide staining based flow cytometry (reference value: 52.4%); format: functional
LNCaP [21] = assay: Cell cycle arrest in human LNCAP cells assessed as accumulation at S phase at 5 uM after 24 hrs by propidium iodide staining based flow cytometry (reference value: 37.5%); format: functional
LNCaP [22] = assay: Cell cycle arrest in human LNCAP cells assessed as accumulation at G2 phase at 5 uM after 24 hrs by propidium iodide staining based flow cytometry (reference value: 9.83%); format: functional
LNCaP [23] = assay: Cell cycle arrest in human LNCAP cells assessed as accumulation at less G1 phase at 5 uM after 24 hrs by propidium iodide staining based flow cytometry (reference value: 1.5%); format: functional
LNCaP [24] = assay: Cell cycle arrest in human LNCAP cells assessed as accumulation at greater G2 phase at 5 uM after 24 hrs by propidium iodide staining based flow cytometry (reference value: -0.37%); format: functional
LNCaP [25] = assay: Antiproliferative activity against human LNCAP cells after 72 hrs in presence of enzalutamide by MTS assay; format: functional, cell-based; in short: as §1
LNCaP [26] = assay: Antiproliferative activity against human LNCAP cells; format: functional, cell-based
DU-145 [27] = assay: Antiproliferative activity against human DU145 cells after 72 hrs in presence of enzalutamide by MTS assay; format: functional, cell-based; in short: as §1
LNCaP [28] = assay: Antiproliferative activity against human LNCAP cells assessed as cell survival at 100 uM after 72 hrs in presence of enzalutamide by MTS assay relative to control; format: functional; conditions: read-out: Survival; in short: as §2
PC-3 [29] = assay: Antiproliferative activity against human AR negative PC3 cells at 50 uM after 72 hrs by MTS assay relative to control; format: functional; in short: as §3
LNCaP C4-2 [30] = assay: Antiproliferative activity against human AR positive C4-2 cells at 50 uM after 72 hrs by MTS assay relative to control; format: functional; in short: as §3
CWR22R [31] = assay: Antiproliferative activity against human 22Rv1 cells harboring truncated AR at 50 uM after 72 hrs by MTS assay relative to control; format: functional; in short: as §3
Homo sapiens = species: Homo sapiens; assay: Inhibition of HDAC6/HSP90 in human LNCAP cells assessed as downregulation of AR protein level at 2.5 uM after 24 hrs by Western blot method; format: cell-based; in short: as §4
LNCaP [32] = assay: Cell cycle arrest in human LNCAP cells assessed as accumulation at G1 phase at 25 uM after 24 hrs by propidium iodide staining based flow cytometry (reference value: 52.4%); format: functional
LNCaP [33] = assay: Cell cycle arrest in human LNCAP cells assessed as accumulation at S phase at 25 uM after 24 hrs by propidium iodide staining based flow cytometry (reference value: 37.5%); format: functional
LNCaP [34] = assay: Cell cycle arrest in human LNCAP cells assessed as accumulation at G2 phase at 25 uM after 24 hrs by propidium iodide staining based flow cytometry (reference value: 9.83%); format: functional
LNCaP [35] = assay: Cell cycle arrest in human LNCAP cells assessed as accumulation at less G1 phase at 25 uM after 24 hrs by propidium iodide staining based flow cytometry (reference value: 1.5%); format: functional
LNCaP [36] = assay: Cell cycle arrest in human LNCAP cells assessed as accumulation at greater G2 phase at 25 uM after 24 hrs by propidium iodide staining based flow cytometry (reference value: -0.37%); format: functional
CWR22R [37] = assay: Antiproliferative activity against human 22Rv1 cells harboring truncated AR up to 25 uM after 72 hrs by MTS assay; format: functional, cell-based; in short: as §3

C#CCCCCN1C(=O)N(c2ccc(C#N)c(C(F)(F)F)c2)C(=O)C1(C)C
Activity (LNCaP [1]): 33.1% | Activity (LNCaP [2]): 54.2% | Activity (LNCaP [3]): 13.4% | Activity (LNCaP [4]): -0.44% | Activity (LNCaP [5]): -0.21%

CC1(C)C(=O)N(c2ccc(C#N)c(C(F)(F)F)c2)C(=S)N1Cc1ccc(-c2cn(CCOCCOCCOCCOCCOCCOCCOCCOc3cc(O)c4c(=O)c(-c5ccc(O)cc5)coc4c3)nn2)cc1
Activity (LNCaP [6]): inactive | Activity (DU-145 [7]): inactive

CC1(C)C(=O)N(c2ccc(C#N)c(C(F)(F)F)c2)C(=O)N1CCCCc1cn(CCOCCOCCOCCOCCOCCOCCOCCOc2cc(O)c3c(=O)c(-c4ccc(O)cc4)coc3c2)nn1
IC50 (LNCaP [6]): 1.4 µM | IC50 (DU-145 [7]; DU-145, 72 h): 3.4 µM | Survival (LNCaP [8]): <40% | Survival (DU-145 [9]): <40% | Activity (PC-3 [10]): 5 - 10% | Activity (LNCaP C4-2 [11]): 50% | Activity (CWR22R [12]): 15 - 20% | Activity (LNCaP [13]): Dose-dependent effect | Activity (LNCaP [14]): Active | Activity (LNCaP [15]): 34% | Activity (LNCaP [16]): 54.7% | Activity (LNCaP [17]): 10.6% | Activity (LNCaP [18]): -0.094% | Activity (LNCaP [19]): 0.55% | Activity (LNCaP [20]): 39.2% | Activity (LNCaP [21]): 50.8% | Activity (LNCaP [22]): 11.3% | Activity (LNCaP [23]): -0.92% | Activity (LNCaP [24]): -0.63%

CC1(C)C(=O)N(c2ccc(C#N)c(C(F)(F)F)c2)C(=S)N1c1ccc(-c2cn(CCOc3cc(O)c4c(=O)c(-c5ccc(O)cc5)coc4c3)nn2)cc1
Activity (LNCaP [6]): inactive | Activity (DU-145 [7]): inactive

CC1(C)C(=O)N(c2ccc(C#N)c(C(F)(F)F)c2)C(=O)N1CCCCc1cn(CCOc2cc(O)c3c(=O)c(-c4ccc(O)cc4)coc3c2)nn1
Activity (LNCaP [6]): inactive | Activity (DU-145 [7]): inactive

O=c1c(-c2ccc(O)cc2)coc2cc(O)cc(O)c12 [GENISTEIN]
IC50 (LNCaP [6]): 24 µM | IC50 (LNCaP [25]): 31.7 µM | IC50 (LNCaP [26]): 10 to 40 µM | Activity (DU-145 [27]): Dose-dependent effect | viability at 100 µM (LNCaP [28]): 40% | Activity (PC-3 [29]): 40% | Activity (LNCaP C4-2 [30]): 40% | Activity (CWR22R [31]): 40% | inhibition (Homo sapiens): Active | Activity (LNCaP [32]): 37.1% | Activity (LNCaP [33]): 52.5% | Activity (LNCaP [34]): 9.34% | Activity (LNCaP [35]): -0.34% | Activity (LNCaP [36]): 0.21%

CC1(C)C(=O)N(c2ccc(C#N)c(C(F)(F)F)c2)C(=S)N1Cc1ccc(-c2cn(CCOc3cc(O)c4c(=O)c(-c5ccc(O)cc5)coc4c3)nn2)cc1
Activity (LNCaP [6]): inactive | Activity (DU-145 [7]): inactive

CC1(C)C(=O)N(c2ccc(C#N)c(C(F)(F)F)c2)C(=S)N1c1ccc(-c2cn(CCOCCOCCOCCOCCOCCOCCOCCOc3cc(O)c4c(=O)c(-c5ccc(O)cc5)coc4c3)nn2)cc1
Activity (LNCaP [6]): inactive | Activity (DU-145 [7]): inactive

CNC(=O)c1ccc(N2C(=S)N(c3ccc(C#N)c(C(F)(F)F)c3)C(=O)C2(C)C)cc1F
Activity (CWR22R [37]): Active
